Test results from ChEMBL document CHEMBL4007430, “Synthesis and Cytostatic and Antiviral Profiling of Thieno-Fused 7-Deazapurine Ribonucleosides” (J Med Chem, 2017).

What was measured:
Hepatitis C virus [1] = assay: Anti-HCV activity against Hepatitis C virus genotype 1b infected in human Huh7 replicon cells after 96 hrs by luciferase reporter gene assay; assay type: functional, cell-based, Hepacivirus hominis; conditions: Huh-7, 96 h
Hepatitis C virus [2] = assay: Anti-HCV activity against Hepatitis C virus genotype 2a infected in human Huh7 replicon cells after 96 hrs by luciferase reporter gene assay; assay type: functional, cell-based, Hepacivirus hominis; conditions: Huh-7, 96 h
BJ = assay: Cytotoxicity against human BJ cells assessed as cell growth inhibition after 72 hrs by MTS assay; assay type: cell-based
Summary of the method: (§1)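 Cells were exposed to compound for 3 days, then stained with MTS as a quantitative metabolic read-out. IC50 is the concentration that inhibits cell growth by 50%.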

MRC5 = assay: Cytotoxicity against human MRC5 cells assessed as cell growth inhibition after 72 hrs by MTS assay; assay type: cell-based; conditions: MRC5, 72 h; summary of the method: as §1
[3] = Cytotoxicity against mrp-1/mdr-1 overexpressing human CEM-DNR-bulk cells assessed as cell growth inhibition after 72 hrs by MTS assay; assay type: functional, cell-based
Summary of the method: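 Cells were exposed to compound for 3 days, then stained with MTS as a quantitative metabolic read-out.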

HCT-116 [4] = assay: Cytotoxicity against human HCT116 cells assessed as cell growth inhibition after 72 hrs by MTS assay; assay type: functional, cell-based; conditions: HCT-116, 72 h; summary of the method: as §1
HCT-116 [5] = assay: Cytotoxicity against p53 deficient human HCT116 cells assessed as cell growth inhibition after 72 hrs by MTS assay; assay type: functional, cell-based; conditions: HCT-116, 72 h; summary of the method: as §1
K562 = assay: Cytotoxicity against human K562 cells assessed as cell growth inhibition after 72 hrs by MTS assay; assay type: functional, cell-based; conditions: K562, 72 h; summary of the method: as §1
[6] = Cytotoxicity against human K562-TAX cells assessed as cell growth inhibition after 72 hrs by MTS assay; assay type: functional, cell-based; summary of the method: as §1
U2OS = assay: Cytotoxicity against human U2OS cells assessed as cell growth inhibition after 72 hrs by MTS assay; assay type: functional, cell-based
HL-60 = assay: Cytotoxicity against human HL60 cells assessed as reduction in cell viability after 72 hrs by XTT assay; assay type: functional, cell-based; conditions: HL-60, 72 h
Summary of the method: (§2)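 Cells were incubated with compound for 3 days. Viability was then measured with the XTT tetrazolium assay.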

HepG2 = assay: Cytotoxicity against human HepG2 cells assessed as reduction in cell viability after 72 hrs by XTT assay; assay type: functional, cell-based; conditions: HepG2, 72 h; summary of the method: as §2
HeLa S3 = assay: Cytotoxicity against human HeLaS3 cells assessed as reduction in cell viability after 72 hrs by XTT assay; assay type: functional, cell-based; conditions: HeLa S3, 72 h; summary of the method: as §2
A549 = assay: Cytotoxicity against human A549 cells assessed as cell growth inhibition after 72 hrs by MTS assay; assay type: functional, cell-based; conditions: A549, 72 h; summary of the method: as §1
[7] = Cytotoxicity against human HuH7 cells; assay type: cell-based, Huh-7
CCRF-CEM = assay: Cytotoxicity against human CCRF-CEM cells assessed as cell growth inhibition after 72 hrs by MTS assay

SMILES: Nc1ncnc2c1c1ccsc1n2[C@@H]1O[C@H](CO)[C@@H](O)[C@H]1O
- EC50 (Hepatitis C virus [1]): 17.5 µM
- EC50 (Hepatitis C virus [2]): > 44.4 µM
- IC50 (BJ): 1.09 µM
- IC50 (MRC5): > 50 µM
- IC50 [3]: 41.2 µM
- IC50 (HCT-116 [4]): 46.7 µM
- IC50 (HCT-116 [5]): 10.9 µM
- IC50 (K562): 36.3 µM
- IC50 [6]: 0.82 µM
- IC50 (U2OS): 0.51 µM
- IC50 (HL-60): 0.95 µM
- IC50 (HepG2): 1.46 µM
- IC50 (HeLa S3): > 50 µM
- IC50 (A549): 30.1 µM
- CC50 [7]: > 44.4 µM
- IC50 (CCRF-CEM): 0.3 µM

SMILES: OC[C@H]1O[C@@H](n2c3ncnc(-c4ccoc4)c3c3ccsc32)[C@H](O)[C@@H]1O
- IC50 (BJ): > 50 µM
- IC50 (MRC5): > 50 µM
- IC50 [3]: > 50 µM
- IC50 (HCT-116 [4]): > 50 µM
- IC50 (HCT-116 [5]): > 50 µM
- IC50 (K562): > 50 µM
- IC50 [6]: > 50 µM
- IC50 (U2OS): > 50 µM
- IC50 (HL-60): > 50 µM
- IC50 (HepG2): > 50 µM
- IC50 (HeLa S3): > 50 µM
- IC50 (A549): > 50 µM
- IC50 (CCRF-CEM): > 50 µM

SMILES: CN(C)c1ncnc2c1c1sccc1n2[C@@H]1O[C@H](CO)[C@@H](O)[C@H]1O
- IC50 (BJ): > 50 µM
- IC50 (MRC5): > 50 µM
- IC50 [3]: > 50 µM
- IC50 (HCT-116 [4]): > 50 µM
- IC50 (HCT-116 [5]): > 50 µM
- IC50 (K562): > 50 µM
- IC50 [6]: > 50 µM
- IC50 (U2OS): > 50 µM
- IC50 (HL-60): > 50 µM
- IC50 (HepG2): > 50 µM
- IC50 (HeLa S3): > 50 µM
- IC50 (A549): > 50 µM
- IC50 (CCRF-CEM): 47.6 µM

SMILES: Nc1ncnc2c1c1sccc1n2[C@@H]1O[C@H](CO)[C@@H](O)[C@H]1O
- EC50 (Hepatitis C virus [1]): 5.02 µM
- EC50 (Hepatitis C virus [2]): 13.5 µM
- IC50 (BJ): 16.8 µM
- IC50 (MRC5): 30.3 µM
- IC50 [3]: 15.2 µM
- IC50 (HCT-116 [4]): 5.39 µM
- IC50 (HCT-116 [5]): 4.37 µM
- IC50 (K562): 6.16 µM
- IC50 [6]: 4.28 µM
- IC50 (U2OS): 2.5 µM
- IC50 (HL-60): 0.31 µM
- IC50 (HepG2): 0.56 µM
- IC50 (HeLa S3): 1.54 µM
- IC50 (A549): 11.9 µM
- CC50 [7]: 16.4 to 17.2 µM
- IC50 (CCRF-CEM): 6.22 µM

SMILES: Nc1ccn([C@@H]2O[C@H](CO)[C@@H](O)C2(F)F)c(=O)n1 [GEMCITABINE]
- IC50 (BJ): > 50 µM
- IC50 (MRC5): > 50 µM

SMILES: CN(C)c1ncnc2c1c1ccsc1n2[C@@H]1O[C@H](CO)[C@@H](O)[C@H]1O
- IC50 (BJ): > 50 µM
- IC50 (MRC5): > 50 µM
- IC50 [3]: > 50 µM
- IC50 (HCT-116 [4]): > 50 µM
- IC50 (HCT-116 [5]): > 50 µM
- IC50 (K562): > 50 µM
- IC50 [6]: > 50 µM
- IC50 (U2OS): > 50 µM
- IC50 (HL-60): > 50 µM
- IC50 (HepG2): > 50 µM
- IC50 (HeLa S3): > 50 µM
- IC50 (A549): > 50 µM
- IC50 (CCRF-CEM): > 50 µM

SMILES: CC(C)C(=O)OC[C@H]1O[C@@H](n2ccc(N)nc2=O)[C@](C)(F)[C@@H]1OC(=O)C(C)C [MERICITABINE]
- CC50 [7]: > 44.4 µM

SMILES: OC[C@H]1O[C@@H](n2c3ncnc(-c4ccco4)c3c3ccsc32)[C@H](O)[C@@H]1O
- IC50 (BJ): > 50 µM
- IC50 (MRC5): > 50 µM
- IC50 [3]: > 50 µM
- IC50 (HCT-116 [4]): > 50 µM
- IC50 (HCT-116 [5]): > 50 µM
- IC50 (K562): > 50 µM
- IC50 [6]: > 50 µM
- IC50 (U2OS): > 50 µM
- IC50 (HL-60): > 50 µM
- IC50 (HepG2): > 50 µM
- IC50 (HeLa S3): > 50 µM
- IC50 (A549): > 50 µM
- IC50 (CCRF-CEM): > 50 µM

SMILES: OC[C@H]1O[C@@H](n2c3ccsc3c3c(-c4ccoc4)ncnc32)[C@H](O)[C@@H]1O
- IC50 (BJ): 32 µM
- IC50 (MRC5): > 50 µM
- IC50 [3]: > 50 µM
- IC50 (HCT-116 [4]): > 50 µM
- IC50 (HCT-116 [5]): > 50 µM
- IC50 (K562): > 50 µM
- IC50 [6]: > 50 µM
- IC50 (U2OS): > 50 µM
- IC50 (HL-60): > 50 µM
- IC50 (HepG2): > 50 µM
- IC50 (HeLa S3): > 50 µM
- IC50 (A549): > 50 µM
- IC50 (CCRF-CEM): 3.61 µM

SMILES: OC[C@H]1O[C@@H](n2c3ccsc3c3c(-c4ccco4)ncnc32)[C@H](O)[C@@H]1O
- IC50 (BJ): > 50 µM
- IC50 (MRC5): > 50 µM
- IC50 [3]: > 50 µM
- IC50 (HCT-116 [4]): > 50 µM
- IC50 (HCT-116 [5]): > 50 µM
- IC50 (K562): > 50 µM
- IC50 [6]: > 50 µM
- IC50 (U2OS): > 50 µM
- IC50 (HL-60): > 50 µM
- IC50 (HepG2): > 50 µM
- IC50 (HeLa S3): > 50 µM
- IC50 (A549): > 50 µM
- IC50 (CCRF-CEM): > 50 µM
